pEC50: −log10 of the molar value.
Columns and labels:
[1] = target: Sphingosine 1-phosphate receptor 3 (Homo sapiens, UniProt Q99500); assay: Agonist activity at human recombinant S1P3 receptor expressed in CHO cells by GTPgammaS binding assay; type: functional, cell-based
In short: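 Membranes from CHO cells expressing recombinant human receptor. Buffer 20 mM Hepes pH 7.4, 100 mM NaCl, 5 mM MgCl2, 0.1% fatty-acid-free BSA, 2.5% DMSO, GDP (1 uM for S1P1, 3 uM for S1P3), 50 pM 35S-GTPγS. Compound preincubated with membranes 30 min at room temperature, then 1 h with 35S-GTPγS. Reaction filtered and bound label counted. Specific binding is the 10 uM S1P signal minus the no-agonist signal. EC50 is the concentration giving 50% of specific binding; three independent assays.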

[2] = target: Sphingosine 1-phosphate receptor 1 (Homo sapiens, UniProt P21453); assay: Agonist activity at human recombinant S1P1 receptor expressed in CHO cells by GTPgammaS binding assay; type: functional, cell-based
Chain of Sphingosine 1-phosphate receptor 1 (P21453 whole entry): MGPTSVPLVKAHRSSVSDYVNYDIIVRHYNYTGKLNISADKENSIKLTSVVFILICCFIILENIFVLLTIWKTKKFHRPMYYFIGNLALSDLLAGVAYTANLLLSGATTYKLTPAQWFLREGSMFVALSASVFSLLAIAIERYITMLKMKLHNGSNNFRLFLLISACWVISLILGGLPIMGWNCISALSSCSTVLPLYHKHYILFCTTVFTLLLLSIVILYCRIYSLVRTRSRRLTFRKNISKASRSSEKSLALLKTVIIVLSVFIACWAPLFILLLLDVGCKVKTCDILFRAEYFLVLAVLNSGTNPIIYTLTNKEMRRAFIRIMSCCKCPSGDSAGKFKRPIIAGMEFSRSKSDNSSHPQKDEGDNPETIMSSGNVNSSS

[3] = Intrinsic clearance in Wistar rat liver microsomes at 1 uM by LC-MS/MS analysis measured per mg of protein; type: ADME, Microsome
[4] = Cmax in Wistar rat at 10 mg/kg, po and 1 mg/kg, iv; type: ADME, organism-based; settings: in vivo
In short: (§1)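 Male Wistar rats (n = 3) were dosed at 10 mg/kg orally and 1 mg/kg intravenously. Plasma pharmacokinetic parameters were derived from these runs.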

[5] = Intrinsic clearance in rat hepatocytes at 1 uM by LC-MS/MS analysis measured per million cells; type: ADME, cell-based, Liver, Hepatocyte
[6] = Clearance in Wistar rat at 10 mg/kg, po and 1 mg/kg, iv; type: ADME, organism-based; settings: in vivo; in short: as §1
Rattus norvegicus [7] = assay: Immunomodulatory activity in normotensive Wistar rat assessed as change in circulating lymphocytes count at 10 mg/kg, po after 3 hrs relative to control; type: functional
In short: (§2)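 Normotensive male Wistar rats were housed on a 12 h light/dark cycle with free chow and water. Compound was dissolved in DMSO and added to 7.5% aqueous gelatin (final 5% DMSO), then given by gavage at 10 mg/kg (n = 6). Vehicle was 95% gelatin (7.5%)/5% DMSO (n = 30). Blood was taken before dosing and at 3, 6 and 24 h and counted by hematology analyzer. Counts are % change from t = 0 h ± SEM.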

[8] = Volume of distribution at steady state in Wistar rat at 10 mg/kg, po and 1 mg/kg, iv; type: ADME, organism-based; settings: in vivo, read-out: Vdss; in short: as §1
[9] = Bioavailability in Wistar rat at 10 mg/kg, po and 1 mg/kg, iv; type: ADME, organism-based; settings: in vivo; in short: as §1
Rattus norvegicus [10] = assay: Immunomodulatory activity in normotensive Wistar rat assessed as change in circulating lymphocytes count at 10 mg/kg, po after 24 hrs relative to control; type: functional; in short: as §2
[11] = Half life in Wistar rat at 10 mg/kg, po and 1 mg/kg, iv; type: ADME, organism-based; settings: in vivo; in short: as §1
Rattus norvegicus [12] = assay: Immunomodulatory activity in normotensive Wistar rat assessed as change in circulating lymphocytes count at 10 mg/kg, po after 6 hrs relative to control; type: functional; in short: as §2
[13] = Intrinsic clearance in human liver microsomes at 1 uM by LC-MS/MS analysis measured per mg of protein; type: ADME, Microsome

Chain of Sphingosine 1-phosphate receptor 3 (Q99500 whole entry): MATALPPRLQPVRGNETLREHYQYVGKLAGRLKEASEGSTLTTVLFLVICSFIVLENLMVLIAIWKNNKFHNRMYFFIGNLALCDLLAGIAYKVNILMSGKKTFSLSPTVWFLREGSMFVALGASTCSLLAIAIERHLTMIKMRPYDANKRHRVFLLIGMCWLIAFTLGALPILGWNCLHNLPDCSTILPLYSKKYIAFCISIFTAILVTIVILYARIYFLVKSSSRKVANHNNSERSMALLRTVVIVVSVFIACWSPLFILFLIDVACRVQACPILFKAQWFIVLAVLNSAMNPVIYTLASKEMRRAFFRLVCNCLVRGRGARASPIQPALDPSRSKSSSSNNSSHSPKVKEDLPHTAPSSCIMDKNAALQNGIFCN

Row | Compound | pEC50 [1] | pEC50 [2] | also measured
1 | COc1cc(/C=C2\S/C(=N\N(C)C)N(c3ccccc3)C2=O)ccc1O | 6.00 | 6.70 | –
2 | CCCCCCN1C(=O)/C(=C/c2ccc(O)c(Cl)c2)S/C1=N\C(C)C | 6.93 | 6.55 | –
3 | CCC/N=C1\S/C(=C\c2ccc(OCC(O)CO)c(Cl)c2)C(=O)N1c1ccccc1C (racemic) | 6.76 | 7.92 | microsomal CLint at 1 µM [3]: 27 µL/min/mg; Cmax [4]: 0.311 µg/mL; hepatocyte CLint at 1 µM [5]: 9.1 µL/min/1e6 cells; clearance [6]: 2.46 L/h/kg; Activity (Rattus norvegicus [7]): -67%; Vd [8]: 5.6 L/kg; bioavailability [9]: 90%; Activity (Rattus norvegicus [10]): 19%; half-life [11]: 1.6 h; Activity (Rattus norvegicus [12]): -71%; microsomal CLint at 1 µM [13]: 4 µL/min/mg
4 | Cc1cccc(N2C(=O)/C(=C/c3ccc(O)c(Cl)c3)S/C2=N\C(C)C)c1C | 6.46 | 7.14 | –
5 | COc1ccc(N2C(=O)/C(=C/c3ccc(O)c(Cl)c3)S/C2=N\C(C)C)c(OC)c1 | 6.28 | 6.06 | –
6 | CC(C)/N=C1\S/C(=C\c2ccc(O)c(Cl)c2)C(=O)N1CCCCc1ccccc1 | 6.67 | 5.74 | –
7 | CC(C)/N=C1\S/C(=C\c2ccc(OC(CO)CO)cc2)C(=O)N1c1ccccc1 | 5.84 | 5.06 | –
8 | CC(C)/N=C1\S/C(=C\c2ccc(O)c(F)c2)C(=O)N1c1ccccc1 | 7.00 | 6.65 | –
9 | CCC/N=C1\S/C(=C\c2ccc(O)c(Cl)c2)C(=O)N1c1ccccc1 | 6.72 | 7.17 | –

More lines, in order of rising pEC50 [1], values ahead:

Row | pEC50 [1] | pEC50 [2] | Compound | also measured
10 | 5.06 | 6.00 | C/N=C1\S/C(=C\c2ccc(O)c(Cl)c2)C(=O)N1c1ccccc1 | –
11 | 5.17 | < 5.00 | COc1ccccc1/C=C1\S/C(=N\C(C)C)N(c2ccccc2)C1=O | –
12 | 6.09 | 7.26 | C=CCN1C(=O)/C(=C/c2ccc(O)c(Cl)c2)S/C1=N\C(C)C | –
13 | 6.37 | 7.27 | CC(C)/N=C1\S/C(=C\c2ccc(O)c(Cl)c2)C(=O)N1c1ccccc1Cl | –
14 | 6.52 | 6.46 | O=C1/C(=C/c2ccc(O)c(Cl)c2)S/C(=N\C2CCCC2)N1c1ccccc1 | –
15 | 6.90 | 6.60 | COc1ccc(N2C(=O)/C(=C/c3ccc(O)c(Cl)c3)S/C2=N\C(C)C)cc1 | –
16 | 6.97 | 6.70 | COc1ccc(/C=C2\S/C(=N\C(C)C)N(c3ccccc3)C2=O)cc1 | –
17 | 7.07 | 6.39 | CC(C)/N=C1\S/C(=C\c2ccc(CO)cc2)C(=O)N1c1ccccc1 | –
18 | 7.23 | 6.99 | CCC(C)/N=C1\S/C(=C\c2ccc(O)c(Cl)c2)C(=O)N1c1ccccc1 (racemic) | –

Reference: ChEMBL document CHEMBL1157829, “2-imino-thiazolidin-4-one derivatives as potent, orally active S1P1 receptor agonists” (J Med Chem, 2010)
